Experimental data as given in paper PMC3972499 (Scientific Reports, 2014).
“Also recorded” adds a separate entry of the source. Positions of bridges follow the written chain, without caps; N, C: chain ends. Residues, ends and D or L forms follow the SMILES beside them.

How the values were obtained:
[1] = system: M1.5-5 chimera (hNav1.5 with DII/S3–S4 of rNav1.4); experiment: Loss-of-function assay, whole-cell patch clamp, chimera M1.5-5; assay type: cell-based; details: 50 μM SSCM-1
[2] = system: TTX-R currents expressed on DRG cells; experiment: Whole-cell patch clamp, TTX-R currents on DRG cells; assay type: cell-based; details: 10 μM SSCM-1, containing 200 μM TTX
[3] = system: M1.4-1 chimera (rNav1.4 with DII/S3–S4 of hNav1.5); experiment: Gain-of-function assay, whole-cell patch clamp, chimera M1.4-1; assay type: cell-based
[4] = molecular target: wild type hNav1.5 (Homo sapiens, UniProt Q14524); experiment: Whole-cell patch clamp, HEK293 cells, wild type hNav1.5; assay type: cell-based
Summary of the method: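 HEK293 cells expressing hNav1.5, grown in DMEM with 10% FBS (5% CO2, 37°C). Pipette solution: 140 mM CsF, 10 mM NaCl, 1 mM EGTA, 10 mM HEPES, pH 7.3. Bath solution: 140 mM NaCl, 3 mM KCl, 1 mM MgCl2, 1 mM CaCl2, 10 mM HEPES, pH 7.3. Run at room temperature. Peptide stock 1 mM in ddH2O. Concentration–response curves used points as mean ± S.E. from 3–5 cells.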

[5] = system: WT-rNav1.3; experiment: Whole-cell patch clamp, WT-rNav1.3; assay type: cell-based; details: 50 μM SSCM-1
Summary of the method: (§1)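 Whole-cell recording at room temperature. Peptide stock was 1 mM in double-distilled water, stored in aliquots at −20°C, then diluted to the stated test concentration.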

[6] = system: WT-rNav1.4; experiment: Whole-cell patch clamp, WT-rNav1.4; assay type: cell-based; details: 50 μM SSCM-1
Summary of the method: as §1

[7] = system: hNav1.7 chimeras with S3–S4 fragments replaced by those from hNav1.5; experiment: Gain-of-function assay, whole-cell patch clamp, hNav1.7 chimeras; assay type: cell-based, human; details: 1 μM, HEK293
[8] = system: hNav1.5 chimeras with S3–S4 fragments replaced by those from hNav1.7; experiment: Loss-of-function assay, whole-cell patch clamp, hNav1.5 chimeras; assay type: cell-based, human; details: 1 μM, HEK293
[9] = system: m1.7-1 chimera (hNav1.7 with DII/S3–S4 of hNav1.5); experiment: Whole-cell patch clamp, HEK293 cells, chimera M1.7-1; assay type: cell-based, human; details: read-out: estimated IC50, room temperature, data points mean ± S.E., 3–5 cells
[10] = system: m1.7-4 chimera (hNav1.7 with DII + DIII + DIV S3–S4 of hNav1.5); experiment: Whole-cell patch clamp, HEK293 cells, chimera M1.7-4; assay type: cell-based, human; details: read-out: estimated IC50, room temperature, data points mean ± S.E., 3–5 cells
[11] = system: m1.5-2 chimera (hNav1.5 with DIII/S3–S4 of hNav1.7); experiment: Whole-cell patch clamp, HEK293 cells, chimera M1.5-2; assay type: cell-based, human; details: read-out: estimated IC50, room temperature, data points mean ± S.E., 3–5 cells

wild type hNav1.5, sequence (Q14524 whole entry): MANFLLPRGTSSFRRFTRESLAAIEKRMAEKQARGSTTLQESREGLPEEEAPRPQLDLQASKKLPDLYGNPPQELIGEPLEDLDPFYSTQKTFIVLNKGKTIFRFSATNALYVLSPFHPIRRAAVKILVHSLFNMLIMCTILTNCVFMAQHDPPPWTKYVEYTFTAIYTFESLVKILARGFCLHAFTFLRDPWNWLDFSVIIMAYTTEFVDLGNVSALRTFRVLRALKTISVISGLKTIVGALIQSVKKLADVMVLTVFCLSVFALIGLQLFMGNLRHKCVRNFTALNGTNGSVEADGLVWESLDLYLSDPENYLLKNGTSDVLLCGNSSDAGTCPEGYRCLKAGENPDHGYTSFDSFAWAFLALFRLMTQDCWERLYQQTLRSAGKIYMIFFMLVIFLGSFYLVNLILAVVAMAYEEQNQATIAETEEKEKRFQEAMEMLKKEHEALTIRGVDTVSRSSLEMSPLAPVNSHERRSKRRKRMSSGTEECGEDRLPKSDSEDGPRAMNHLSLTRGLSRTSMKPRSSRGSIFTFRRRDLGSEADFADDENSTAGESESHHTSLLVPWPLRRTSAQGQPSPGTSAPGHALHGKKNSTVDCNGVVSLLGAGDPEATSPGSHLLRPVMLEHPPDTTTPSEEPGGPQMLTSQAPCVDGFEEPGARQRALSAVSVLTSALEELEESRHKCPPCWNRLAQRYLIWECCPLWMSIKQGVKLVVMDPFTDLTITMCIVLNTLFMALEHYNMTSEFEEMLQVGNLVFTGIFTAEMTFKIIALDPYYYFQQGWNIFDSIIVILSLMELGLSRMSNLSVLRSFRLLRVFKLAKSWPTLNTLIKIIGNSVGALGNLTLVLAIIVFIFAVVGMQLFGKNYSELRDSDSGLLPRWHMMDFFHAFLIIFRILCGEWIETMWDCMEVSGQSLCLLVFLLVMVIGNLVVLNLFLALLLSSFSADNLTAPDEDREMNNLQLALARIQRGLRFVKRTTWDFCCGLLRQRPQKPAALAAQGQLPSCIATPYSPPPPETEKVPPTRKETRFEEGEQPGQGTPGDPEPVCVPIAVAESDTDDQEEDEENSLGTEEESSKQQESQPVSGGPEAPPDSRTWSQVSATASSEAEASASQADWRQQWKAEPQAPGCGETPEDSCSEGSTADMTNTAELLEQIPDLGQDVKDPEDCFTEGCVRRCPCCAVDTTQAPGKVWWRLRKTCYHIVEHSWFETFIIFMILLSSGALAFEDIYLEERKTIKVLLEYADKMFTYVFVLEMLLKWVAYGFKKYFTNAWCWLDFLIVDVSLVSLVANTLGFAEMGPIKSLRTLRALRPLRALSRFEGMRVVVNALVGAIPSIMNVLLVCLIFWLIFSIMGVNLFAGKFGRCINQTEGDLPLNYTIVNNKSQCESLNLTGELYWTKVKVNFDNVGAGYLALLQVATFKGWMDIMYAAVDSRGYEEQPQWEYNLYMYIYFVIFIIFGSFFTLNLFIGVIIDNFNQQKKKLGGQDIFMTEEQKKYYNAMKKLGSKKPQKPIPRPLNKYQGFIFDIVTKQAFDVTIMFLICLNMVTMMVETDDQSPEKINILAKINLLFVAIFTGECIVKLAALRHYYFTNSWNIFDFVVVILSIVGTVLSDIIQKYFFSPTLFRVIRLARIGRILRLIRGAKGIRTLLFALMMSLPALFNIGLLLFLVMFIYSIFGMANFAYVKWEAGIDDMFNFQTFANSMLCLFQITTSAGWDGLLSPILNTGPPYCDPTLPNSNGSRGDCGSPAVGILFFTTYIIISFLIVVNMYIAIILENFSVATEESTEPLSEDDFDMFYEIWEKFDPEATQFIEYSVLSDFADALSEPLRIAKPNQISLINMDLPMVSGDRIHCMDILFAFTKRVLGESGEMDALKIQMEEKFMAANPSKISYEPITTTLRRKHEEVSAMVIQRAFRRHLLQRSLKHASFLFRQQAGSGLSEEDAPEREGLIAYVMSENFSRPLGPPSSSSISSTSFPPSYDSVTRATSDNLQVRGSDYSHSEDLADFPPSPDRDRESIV

Structure (SMILES)	inhibition of chimera M1.5-5 currents [1]	inhibition of TTX-R currents, in words [2]	inhibition of chimera M1.4-1 currents ([3]; 50 μM SSCM-1)	inhibitory effect on chimeric rNav1.4 (M1.4-1) currents, in words ([3]; gain-of-function)	IC50 [4]	inhibition at 10 µM ([4]; HEK293, read-out: inhibition of wild type hNav1.5 currents)	inhibitory effect on rNav1.3 currents, in words [5]	inhibitory effect on rNav1.4 currents, in words [6]	Sensitivity to JZTX-III of hNav1.7 chimeras [7]	Sensitivity to JZTX-III inhibition of hNav1.5 chimeras [8]	IC50 [9]	IC50 [10]	IC50 [11]
CC[C@H](C)[C@H](NC(=O)CNC(=O)[C@@H](NC(=O)[C@H](CCCNC(=N)N)NC(=O)[C@@H](NC(=O)[C@H](CO)NC(=O)[C@H](CC(N)=O)NC(=O)[C@H](CCCCN)NC(=O)[C@H](Cc1ccc(O)cc1)NC(=O)[C@H](CCCCN)NC(=O)[C@@H](N)CCSC)[C@@H](C)O)C(C)C)C(=O)N[C@@H](CC(=O)O)C(=O)N[C@H](C(=O)NCC(=O)N[C@@H](CO)C(=O)N[C@H](C(=O)N[C@@H](CCC(=O)O)C(=O)N[C@@H](CC(C)C)C(=O)N[C@@H](CCC(=O)O)C(=O)N[C@@H](CC(C)C)C(=O)N[C@@H](CCC(N)=O)C(=O)N[C@@H](CCSC)C(=O)N[C@@H](CC(N)=O)C(=O)N[C@@H](CCCNC(=N)N)C(=O)N[C@@H](CCCNC(=N)N)C(=O)N[C@@H](Cc1ccc(O)cc1)C(=O)O)[C@@H](C)CC)[C@@H](C)O [SSCM-1, Screened-Sodium-Channel-Interacting peptide-1] (H-MKYKNSTRVGIDTGSIELELQMNRRY-OH)	about 15%	subtle inhibitory activity; also recorded: could not inhibit TTX-R currents	15%	a detectable inhibitory effect	~2880 nM	> 90%	subtle inhibitory activity; also recorded: almost no detectable inhibitory effect	subtle inhibitory activity; also recorded: almost no detectable inhibitory effect					
CC(C)[C@H](NC(=O)[C@H](C)NC(=O)[C@@H]1CSSC[C@@H]2NC(=O)[C@@H]3CCCN3C(=O)[C@@H]3CCCN3C(=O)[C@H](CCCCN)NC(=O)CNC(=O)[C@H](CCCNC(=N)N)NC(=O)CNC(=O)[C@@H]3CSSC[C@H](NC(=O)[C@H](C)NC(=O)[C@H](Cc4ccc(O)cc4)NC(=O)CNC(=O)[C@H](CCCCN)NC(=O)[C@H](CSSC[C@H](NC(=O)[C@H](CCC(=O)O)NC(=O)CNC(=O)[C@@H](N)CC(=O)O)C(=O)NCC(=O)NCC(=O)N[C@@H](Cc4ccccc4)C(=O)N[C@@H](Cc4c[nH]c5ccccc45)C(=O)N[C@@H](Cc4c[nH]c5ccccc45)C(=O)N[C@@H](CCCCN)C(=O)N3)NC2=O)C(=O)N[C@@H](CO)C(=O)N[C@@H](CCCCN)C(=O)N[C@@H]([C@@H](C)O)C(=O)N[C@@H](Cc2c[nH]c3ccccc23)C(=O)NCC(=O)N[C@@H](Cc2c[nH]c3ccccc23)C(=O)N1)C(=O)N[C@@H](CCC(=O)O)C(=O)N[C@@H](C)C(=O)N1CCC[C@H]1C(=O)O [JZTX-III, jingzhaotoxin-III] (H-DGECGGFWWKCGRGKPPCCKGYACSKTWGWCAVEAP-OH; disulfide 4-19, 11-24, 18-31; N-terminus and C-terminus assumed)									gained partial sensitivity to JZTX-III	lost its sensitivity to JZTX-III inhibition	736 nM	476 nM	1050 nM
